Source: article PMC6049601 (International Journal of Nanomedicine, 2018)

Assays:
[1] = tested on: IL-6 in LPS-induced RAW 264.7 cells; experiment: In vitro anti-inflammatory effect: IL-6; type: cell-based, Mouse; settings: 25 μg/mL, LPS 1 μg/mL, 24 h
Summary of the method: (§1)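 RAW 264.7 mouse macrophages grown in RPMI-1640 with 10% FBS at 37°C, 5% CO2, seeded at 2 × 10^5 cells/well. Cells were exposed to LPS (1 μg/mL) with or without test formulation for 24 h; medium-only and LPS-only wells served as control and model. Supernatants were cleared at 10,000 rpm, 4°C. TNF-α, IL-6 and NO were measured by ELISA kits; mean ± SD, n = 3.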

[2] = In vitro release study by dialysis bag method; type: physicochemical; settings: solution formulation, water with 1% Tween 80, 37°C
Summary of the method: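 Test compound was dissolved in water/ethanol/PEG400 (20/40/40, v/v/v). Samples equivalent to 10 mg were sealed in dialysis bags (MWCO ~14,000) and dialysed against 100 mL purified water containing 1% Tween 80 at 37°C. Medium aliquots were taken at set times and replaced with fresh medium, diluted with methanol and assayed by HPLC. Cumulative release percentage was plotted against time.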

[3] = tested on: NO in LPS-induced RAW 264.7 cells; experiment: In vitro anti-inflammatory effect: NO; type: cell-based, Mouse; settings: 25 μg/mL, LPS 1 μg/mL, 24 h
Summary of the method: as §1

Caco-2 cells = experiment: Cellular uptake in Caco-2 cells; type: cell-based; settings: Caco-2, 20 μg/mL, 1, 2 and 4 h
[4] = Oral bioavailability / pharmacokinetic study in rats; type: in vivo, Sprague-Dawley (SD) rats; settings: Sprague-Dawley, rat, plasma, iv, 8 mg/kg
Summary of the method: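 Sprague-Dawley rats (220 ± 20 g, n = 5) were fasted overnight with water allowed, then given test compound solution i.v. at 8 mg/kg. Tail-vein blood was drawn into heparinised tubes at 0.133–12 h. Plasma was extracted with acetonitrile, dried at 30°C, reconstituted in 50% acetonitrile and run on UPLC-QTOF/MS (0.1% formic acid water/acetonitrile gradient). Parameters came from noncompartmental analysis.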

[5] = tested on: TNF-α in LPS-induced RAW 264.7 cells; experiment: In vitro anti-inflammatory effect: TNF-α; type: cell-based, Mouse; settings: 25 μg/mL, LPS 1 μg/mL, 24 h
Summary of the method: as §1

In vitro release [2]: released completely in a very short time
AUC(0-t) [4]: 902 ± 33.7 ng·h/mL
Cmax [4]: 974 ± 302 ng/mL
MRT inf [4]: 5.27 ± 0.931 h
Tmax [4]: 7.98 ± 3.24 min
SMILES: Oc1ccc(/C=C/c2cc(O)cc(O)c2)cc1 [Free RES, Resveratrol]
Effect on IL-6 compared to the LPS model [1]: substantially suppressed
Effect on NO compared to the LPS model [3]: substantially suppressed
Cellular uptake (intracellular RES concentration) (Caco-2 cells): rapid cellular uptake relative to RES-NPs
Effect on TNF-α compared to the LPS model [5]: substantially suppressed
